Active and inactive are the calls of the source.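 Rule for the calls, unless noted: active = inhibition at or above 50% relative to wild type and mutant plate controls; inactive = inhibition below 50%.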
Assays:
[1] = inhibitors of TNFa-induced NFkB p65 translocation, primary screen, imaging, HUVEC, MLSMR starter and 10KST1 sets (AID 438;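 active = inhibition above 20% together with a positive visual image hit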;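 note: compound added about 3h40 before a 20 min TNFalpha stimulation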;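 for inhibition: signal is the nuclear over cytoplasmic p65 intensity ratio per well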); details: HUVEC TNFa-induced p65 nuclear translocation; cell count: measured here: nuclei count (cytotoxicity indicator), at 2.08 µM; inhibition: at 2 µM, stronger effect = higher value, 0% TNFa-plus-vehicle, 100% no-TNFa wells
[2] = inhibitors of E-selectin induction by TNFa, primary screen, imaging, HUVEC, immunofluorescence, MLSMR starter and 10KST1 sets (AID 487;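 active = visually confirmed hit in the image check and inhibition above 20%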;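 for inhibition: signal is fraction of cell area covered by stained E-selectin grains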;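 for nuclei count: 100% = median nuclei count of all wells on the same plate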); details: HUVEC TNFalpha-induced E-selectin immunofluorescence imaging, at 2 µM; inhibition: stronger effect = higher value; nuclei count: measured here: cell number, toxicity
[3] = DUSP6 inhibitors restoring Erk phosphorylation by chemical complementation, primary imaging in DUSP6-transfected HeLa (AID 609;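 active = compounds giving at least 50% inhibition in the cell-based MKP-3 phosphatase rescue imaging test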;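 for inhibition: phospho-Erk level distribution per well compared with pooled transfected vehicle control wells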); details: HeLa MKP-3 transfected, phospho-Erk imaging KS statistic, at 10 µM, cells stimulated with TPA for 15 min
[4] = target: Dual specificity protein phosphatase 6 (Homo sapiens) (UniProt Q16828); experiment: as above; details: HeLa MKP-3 transfected, phospho-Erk imaging KS statistic; at 10 µM; stronger effect = higher value; cells stimulated with TPA for 15 min
[5] = target: Voltage-gated potassium channel subunit beta-2 (Rattus norvegicus) (UniProt P62483); experiment: KvBeta enzyme negative modulators, primary screen, biochemical, NADPH fluorescence (AID 622;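 active = fluorescence slope higher than the sample average by over 3 SD, cut at about -0.22 in these data, passing the limit was not always enough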;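 note: slope of raw intensity against log time taken from 70 to 1610 s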); details: recombinant KvBeta, 4-cyanobenzaldehyde reduction, at 10 µM, stronger effect = higher value
[6] = target: Voltage-gated potassium channel subunit beta-2 (Rattus norvegicus) (UniProt P62483); experiment: KvBeta positive modulators, primary screen, biochemical, NADPH fluorescence (AID 623;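 active = NADPH fluorescence slope more negative than the mean of all samples by about 3 SD, 99.7% confidence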;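 note: fluorescence intensity change per second fitted from 20 to 320 s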); details: Recombinant KvBeta, NADPH fluorescence decrease slope, 10 min; at 10 µM; stronger effect = lower value
[7] = target: Muscarinic acetylcholine receptor M4 (Homo sapiens) (UniProt P08173); experiment: compounds altering M4/GIRK thallium flux, either direction, primary screen, M4 allosteric agonist project, cell-based, HEK293 M4/GIRK, BTC-AM (AID 625;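 active = fluorescence slope after compound addition differing from the mean of all tested samples at 99.7% confidence, mostly higher but some lower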;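 note: thallium influx through GIRK channels coupled to M4 in HEK293 cells with BTC-AM dye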); details: at 10 µM, actives lie on both sides
Summary of the method: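 Assay system: HEK293 cells with M4 receptor and GIRK channels / Controls: carbachol and DMSO controls / Schedule: 1 h dye loading, 2 min kinetic read / Technique: kinetic fluorescence with BTC-AM dye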

[8] = inhibitors of larval lipid processing in zebrafish, primary screen, whole organism, PED6 fluorescence, gall bladder and intestine (AID 686;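 active = a full or partial loss of lipid-probe fluorescence in the fish gall bladder, intestine or both, judged by eye; inactive = no fluorescence loss, or compound toxic to the fish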;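 note: larvae 5 to 7 days old with five fish per well; signal comes from phospholipase A2 cleavage of quenched PED6 carried via bile; overnight exposure to compound and PED6 before scoring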); details: Zebrafish larvae PED6 lipid processing, fluorescence scoring; screened at 20 µM (by protocol)
Summary of the method: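 Doses: 20 µM single dose. Test system: live zebrafish larvae aged 5-7 days, whole organism. Quantity: five larvae per well. Measured by: By-eye fluorescence microscopy. Reagent: ingested quenched lipid PED6 at 100 nM. Read-out: visual per-well fluorescence inhibition score. Times: overnight exposure of larvae to compound plus PED6.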

[9] = inhibitors of Chlamydomonas gravitaxis, primary screen, whole organism, Chlamydomonas reinhardtii, WT vs cilia-less mutant, absorbance, 96-well (AID 463189); details: OD600 absorbance, 2 days, at 10 µM, stronger effect = higher value;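 note: 0% = wild type cc124 cells in DMSO and 100% = ciliumless bld1 mutant cells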
[10] = measured here: cell density z-score
[11] = measured here: nuclear c-Myc green intensity z-score
[12] = measured here: nuclear pErk red intensity z-score, stronger effect = higher value

Chain of Dual specificity protein phosphatase 6 (Homo sapiens) (Q16828 whole entry, looked up): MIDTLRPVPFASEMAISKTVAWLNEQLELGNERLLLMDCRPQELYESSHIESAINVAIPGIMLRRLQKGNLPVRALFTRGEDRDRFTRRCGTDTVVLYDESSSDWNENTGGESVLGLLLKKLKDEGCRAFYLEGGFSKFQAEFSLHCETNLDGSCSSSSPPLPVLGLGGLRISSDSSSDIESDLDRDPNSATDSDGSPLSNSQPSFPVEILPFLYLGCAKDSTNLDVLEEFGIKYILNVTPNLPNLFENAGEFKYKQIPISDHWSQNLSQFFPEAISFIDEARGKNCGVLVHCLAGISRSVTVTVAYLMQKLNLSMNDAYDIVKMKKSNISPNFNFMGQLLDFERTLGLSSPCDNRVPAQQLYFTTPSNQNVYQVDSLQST
Chain of Muscarinic acetylcholine receptor M4 (Homo sapiens) (P08173 whole entry, looked up): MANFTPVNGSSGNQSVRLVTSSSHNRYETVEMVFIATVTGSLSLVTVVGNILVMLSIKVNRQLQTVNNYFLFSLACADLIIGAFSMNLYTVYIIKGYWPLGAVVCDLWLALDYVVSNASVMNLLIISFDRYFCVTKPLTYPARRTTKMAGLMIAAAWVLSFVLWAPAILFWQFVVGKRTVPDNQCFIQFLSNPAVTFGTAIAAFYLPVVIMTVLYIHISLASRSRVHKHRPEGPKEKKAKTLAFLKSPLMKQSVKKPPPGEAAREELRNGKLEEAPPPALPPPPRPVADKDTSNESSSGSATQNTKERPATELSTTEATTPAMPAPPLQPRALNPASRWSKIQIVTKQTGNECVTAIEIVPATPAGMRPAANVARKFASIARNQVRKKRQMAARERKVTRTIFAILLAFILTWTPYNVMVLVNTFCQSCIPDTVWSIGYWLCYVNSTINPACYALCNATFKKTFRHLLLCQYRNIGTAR
Chain of Voltage-gated potassium channel subunit beta-2 (Rattus norvegicus) (P62483 whole entry, looked up): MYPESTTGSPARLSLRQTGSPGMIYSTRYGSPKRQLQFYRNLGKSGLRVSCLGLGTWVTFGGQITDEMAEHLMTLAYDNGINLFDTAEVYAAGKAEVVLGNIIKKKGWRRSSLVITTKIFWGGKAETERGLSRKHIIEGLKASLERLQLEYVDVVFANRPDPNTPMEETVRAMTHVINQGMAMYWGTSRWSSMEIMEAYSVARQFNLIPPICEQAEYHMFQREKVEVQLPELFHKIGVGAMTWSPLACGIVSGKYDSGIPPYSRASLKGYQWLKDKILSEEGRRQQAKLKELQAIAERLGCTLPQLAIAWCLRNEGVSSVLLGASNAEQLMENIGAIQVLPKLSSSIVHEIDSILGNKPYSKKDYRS

Compound	cell count [1]	inhibition [1]	inhibition [2]	nuclei count [2] [%]	z-score [3, 10]	z-score [3, 11]	z-score [3, 12]	inhibition [4]	fluorescence slope [5]	NADPH fluorescence slope [6]	fluorescence slope [7]	outcome [8]	inhibition [9]
O=C1CC(c2ccccc2)n2nc(N3C(=O)c4ccccc4C3=O)nc2N1 (stereo unspecified)	397	3% (inactive)	-72.9% (inactive)	114	0.561	0.157	-0.686	2.71% (inactive)	-0.441 (inactive)	-1.7e-05 (inactive)	0.00457 (inactive)	inactive	21.6% (inactive)
CC(=O)N(Cc1ccccc1)c1ccc(C(=O)O)cc1	486	-9.7% (inactive)	-65.3% (inactive)	95.1	-0.584	0.905	1.49	3.42% (inactive)	-0.454 (inactive)	3.6e-05 (inactive)	0.00471 (inactive)	inactive	18% (inactive)
NC(=O)CSc1nnc2n(-c3ccccc3)c(=O)c3c4c(sc3n12)CCCCC4	376	-1.4% (inactive)	-45.3% (inactive)	193	-0.963	1.04	0.285	-2.59% (inactive)	-0.51 (inactive)	-0.000119 (inactive)	0.00448 (inactive)	inactive	7.56% (inactive)
Cc1ccc(C(=O)NCCCNCCCNC(=O)c2ccc(C)nc2)cn1	393	-2.8% (inactive)	-153% (inactive)	151	0.349	-0.364	-0.725	3.56% (inactive)	-0.471 (inactive)	-8.7e-05 (inactive)	0.00476 (inactive)	inactive	0.875% (inactive)
Cc1cc(Nc2ccc3ccccc3c2)n2ncnc2n1	503	-0.6% (inactive)	56.4% (inactive)	146	-0.633	0.516	-1.5	3.97% (inactive)	-0.414 (inactive)	-4.4e-05 (inactive)	0.00533 (inactive)	inactive	-3.1% (inactive)
COC(=O)/C(C#N)=C1/SC=C(C)N1c1ccccc1	611	4.9% (inactive)	-42.5% (inactive)	115	-0.0327	-1.23	-0.208	-13.3% (inactive)	-0.46 (inactive)	-5.6e-05 (inactive)	0.00543 (inactive)	inactive	-8.28% (inactive)
CCC(C)Nc1nc(OC)nc(N(C)C#N)n1 (stereo unspecified)	675	7.6% (inactive)	-32.5% (inactive)	130	0.721	0.541	0.135	-9.53% (inactive)	-0.431 (inactive)	-5.5e-05 (inactive)	0.00571 (inactive)	inactive	3.27% (inactive)
COC(=O)CSc1nc2c(c(=O)n(C)c(=O)n2C)n1CCC(C)C	599	-7% (inactive)	-120% (inactive)	130	-2.77	3.03	-2.44	3.42% (inactive)	-0.394 (inactive)	6.8e-06 (inactive)	0.00549 (inactive)	inactive	-12.3% (inactive)
O=C(CN1CCc2[nH]c3ccccc3c2C1)N1CCCCC1	538	3.2% (inactive)	-91.5% (inactive)	124	-1.09	-0.293	-0.987	3.42% (inactive)	-0.446 (inactive)	-8.6e-05 (inactive)	0.00512 (inactive)	inactive	-5.72% (inactive)
O=c1[nH]c(CN(CCO)CCO)nc2c1C1(CCCCC1)Cc1ccccc1-2	692	-15.1% (inactive)	-131% (inactive)	181	0.688	0.303	0.475	9.91% (inactive)	-0.47 (inactive)	-5.1e-05 (inactive)	0.00503 (inactive)	inactive	1.18% (inactive)
CCOC(=O)CCNc1n[nH]c(=O)[nH]c1=O	611	29.6% (active)	-2.5% (inactive)	107	0.833	0.318	-1.89	15.5% (inactive)	-0.497 (inactive)	-1.9e-05 (inactive)	0.00518 (inactive)	inactive	-1.35% (inactive)
CC1(C)Cc2c(sc3nc(SCC(=O)NCc4ccco4)n(-c4ccccc4)c(=O)c23)CS1	501	-2.3% (inactive)	-158% (inactive)	112	-1.09	-0.43	0.302	1.98% (inactive)	-0.431 (inactive)	-4.8e-05 (inactive)	0.00628 (inactive)	inactive	-14.1% (inactive)
CCOC(=O)c1cnn2c1[nH]c(=O)c1ccccc12	560	-6.1% (inactive)	-143% (inactive)	165	0.0185	1.83	-0.274	17.8% (inactive)	-0.378 (inactive)	-4.5e-05 (inactive)	0.0106 (active)	inactive	24.1% (inactive)
COc1ccc2[nH]cc(C(=O)CN(C)CCc3ccc(OC)c(OC)c3)c2c1	516	-15.4% (inactive)	-59.5% (inactive)	137	0.922	-0.876	1.1	-14.6% (inactive)	-0.476 (inactive)	-7.3e-05 (inactive)	0.00394 (inactive)	inactive	-1.18% (inactive)
CCCn1c(SCC#N)nc2c(c1=O)C1(CCCC1)Cc1ccccc1-2	547	-1.4% (inactive)	-10.8% (inactive)	185	-0.545	0.717	-0.241	3.97% (inactive)	-0.402 (inactive)	-3.9e-05 (inactive)	0.00798 (inactive)	inactive	-14.9% (inactive)
CCN(CC)CCCN1C(=O)C(=O)/C(=C(/O)c2ccccc2)C1c1cc(OC)ccc1OC (stereo unspecified)	414	-1.4% (inactive)	-75.8% (inactive)	153	-0.00303	-1.03	1.76	1.48% (inactive)	-0.469 (inactive)	-0.000138 (inactive)	0.00498 (inactive)	inactive	32.7% (inactive)
N#Cc1nc(COc2ccc(Br)cc2)oc1NCCN1CCOCC1	510	-5.5% (inactive)	-38.7% (inactive)	169	0.361	0.776	1.07	7.7% (inactive)	-0.432 (inactive)	-4.4e-05 (inactive)	0.00542 (inactive)	inactive	-13.6% (inactive)
Cc1c(C)[n+](=O)c2c(n1[O-])CCC2	529	-2% (inactive)	-51.7% (inactive)	103	-0.661	-0.154	0.608	13.9% (inactive)	-0.343 (inactive)	-2.3e-05 (inactive)	0.00544 (inactive)	inactive	38.1% (inactive)
CC1(C)CC(=O)C2=C(C1)OC(N)=C(C#N)C21C(=O)N(CN2CCOCC2)c2ccccc21 (stereo unspecified)	371	-2.9% (inactive)	-122% (inactive)	138	0.502	-1.1	-1.15	19.4% (inactive)	-0.479 (inactive)	-3.3e-05 (inactive)	0.00562 (inactive)	inactive	36.4% (inactive)
CCOC(=O)CNC(=O)CNC(=O)c1ccc(OC)cc1	394	-0.5% (inactive)	6.4% (inactive)	82.7	0.162	0.31	1.25	17.4% (inactive)	-0.447 (inactive)	-5.5e-05 (inactive)	0.0051 (inactive)	inactive	23.5% (inactive)
CCOC(=O)C1CCCN(c2nc3ccccc3nc2C(C#N)C(=O)OC(C)COC)C1 (stereo unspecified)	683	-5.4% (inactive)	-63% (inactive)	204	-1	0.049	0.811	-5.81% (inactive)	-0.495 (inactive)	-0.000103 (inactive)	0.00181 (inactive)	inactive	23.6% (inactive)
Cc1ccc(OCC(O)CNS(=O)(=O)c2ccccc2C(=O)O)cc1 (stereo unspecified)	625	-11.3% (inactive)	-18.3% (inactive)	152	0.248	0.991	-0.853	21.4% (inactive)	-0.412 (inactive)	-2.6e-05 (inactive)	0.00639 (inactive)	inactive	-7.23% (inactive)
Cc1ccc(-n2ncc3c(NCc4ccc5c(c4)OCO5)ncnc32)c(C)c1	543	-12.5% (inactive)	-35.3% (inactive)	135	-0.519	1.64	-0.848	11.4% (inactive)	-0.376 (inactive)	4.1e-06 (inactive)	0.0052 (inactive)	inactive	47.1% (inactive)
CC(O)CNc1nc2c(c(=O)n(C)c(=O)n2C)n1CCc1ccccc1 (stereo unspecified)	710	-2.3% (inactive)	-92.1% (inactive)	180	0.422	-1.99	1.04	5.95% (inactive)	-0.464 (inactive)	-0.000209 (active)	0.00739 (inactive)	inactive	23% (inactive)
O=C(NCCN1CCCCC1)/C(=N\O)c1ccccc1	515	-13% (inactive)	18.4% (inactive)	155	1.4	0.164	-0.171	23.8% (inactive)	-0.4 (inactive)	-3.3e-05 (inactive)	0.00408 (inactive)	inactive	2.85% (inactive)
CCCSc1nnc(NC(=O)Nc2ccccc2)s1	655	-20.6% (inactive)	-53.8% (inactive)	184	0.599	-1.15	-0.322	5.35% (inactive)	-0.484 (inactive)	-5.4e-05 (inactive)	0.00763 (inactive)	inactive	-6.45% (inactive)
O=C(NCc1ccccc1)/C(=N\O)c1ccccc1	517	-5.4% (inactive)	3.5% (inactive)	157	0.588	0.215	0.627	-1.98% (inactive)	-0.382 (inactive)	-1.6e-05 (inactive)	0.00503 (inactive)	inactive	-1.95% (inactive)

From PubChem BioAssay
